Assay results from different studies.
Compare with care: the assays were run in different laboratories.
Cell line: HeLa
Effect on: cell growth or viability

Compound	method	time	quantity	value
CCOP(=O)(OCC)[C@@H]1C[C@H](n2cc(Cn3cnc4c(N)ncnc43)nn2)ON1C (relative stereo)	–	72 h	CC50	≥ 250 µM
Cc1ccn2c(C(=O)N3CCN(Cc4cn(-c5ccccc5)nn4)CC3)c(C)nc2c1	resazurin	–	CC50	> 100 µM
CC(=O)O[C@H]1C(=O)[C@@]2(C)[C@H]([C@H](OC(=O)c3ccccc3)[C@]3(O)C[C@H](OC(=O)[C@H](O)[C@@H](NC(=O)c4ccccc4)c4ccccc4)C(C)=C1C3(C)C)[C@]1(OC(C)=O)CO[C@@H]1C[C@@H]2O	MTT	48 h	IC50	4.8 µM
COc1cc2nnn(S(=O)(=O)c3ccc(N(C)C)cc3)c2cc1OC	XTT	72 h	IC50	55 µM
Cc1nc2ccc(Cl)cn2c1C(=O)N1CCN(Cc2cn(-c3cccc([N+](=O)[O-])c3)nn2)CC1	resazurin	–	CC50	> 100 µM
COc1ccc(S(=O)(=O)Nc2cc(C#N)ccc2OS(=O)(=O)c2ccc(OC)cc2)cc1	XTT	72 h	IC50	77 µM
CCOP(=O)(OCC)[C@@H]1C[C@H](n2cc(-c3nccn3C)nn2)ON1C	–	72 h	CC50	> 250 µM
COc1ccc(OC)c(NS(=O)(=O)c2ccc(OC)c([N+](=O)[O-])c2)c1	XTT	72 h	IC50	> 100 µM
CCOP(=O)(OCC)[C@@H]1C[C@@H](n2cc(Cn3ccc(NC(C)=O)nc3=O)nn2)ON1C (racemic)	–	72 h	CC50	> 250 µM
COC(=O)CNC(=O)C(=O)OC	–	–	CC50	> 1000 µM
CCOP(=O)(OCC)[C@@H]1C[C@H](n2cc(C(=O)OC)nn2)ON1C (relative stereo)	–	72 h	CC50	> 250 µM
Cc1ccn2c(C(=O)N3CCN(Cc4cn(-c5ccc(F)c(Cl)c5)nn4)CC3)c(C)nc2c1	resazurin	–	CC50	> 100 µM
CCOP(=O)(OCC)[C@@H]1C[C@H](n2cc(-c3ccccn3)nn2)ON1C	–	72 h	CC50	> 250 µM
CCCCCCCCCc1cn(CCN2CCN(C(=O)c3c(C)nc4cc(C)ccn34)CC2)nn1	resazurin	–	CC50	62.7 µM
COc1ccc(NS(=O)(=O)c2ccc(N)cc2)cc1OC	XTT	72 h	IC50	> 100 µM
CCCCCCCCCc1cn(CCN2CCN(C(=O)c3c(C)nc4ccc(Cl)cn34)CC2)nn1	resazurin	–	CC50	> 100 µM
CNc1ccc(S(=O)(=O)Nc2ccc(OC)nc2)cc1	XTT	72 h	IC50	> 100 µM
Cc1ccc(-n2cc(CN3CCN(C(=O)c4c(C)nc5ccc(Cl)cn45)CC3)nn2)cc1C	resazurin	–	CC50	> 100 µM
COc1cc(NS(=O)(=O)c2ccc([N+](=O)[O-])cc2)cc(OC)c1	XTT	72 h	IC50	> 100 µM
